Values belong to the molecule of their own block, whether it stands above or below them.
Key:
[1] = biological target: T1, Adenosine receptor A3 (Homo sapiens) (UniProt P0DMS8); assay: Percent reversal of 100 nM IB-MECA-inhibited cAMP accumulation in CHO cells expressing human adenosine A3 receptor at 1 uM; range 26-54; assay type: functional, cell-based
T1 sequence (whole entry): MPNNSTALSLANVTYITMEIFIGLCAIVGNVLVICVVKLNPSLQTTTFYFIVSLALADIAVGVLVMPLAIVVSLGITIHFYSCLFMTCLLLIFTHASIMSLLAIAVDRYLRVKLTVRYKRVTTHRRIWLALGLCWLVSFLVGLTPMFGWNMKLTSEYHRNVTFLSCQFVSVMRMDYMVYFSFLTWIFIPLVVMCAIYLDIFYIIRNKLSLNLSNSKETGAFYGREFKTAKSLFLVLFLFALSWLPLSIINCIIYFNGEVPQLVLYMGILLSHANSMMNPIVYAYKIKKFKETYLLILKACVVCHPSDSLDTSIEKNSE
Method in brief: (§1)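 CHO cells stably expressing human A3 receptor; membranes in 50 mM Tris HCl, 10 mM MgCl2, 1 mM EDTA pH 7.4 with 5 μM GTP, 0.5 mM […] and 2.0 IU/mL adenosine deaminase. Preincubated 10 min at 37 °C, then IB-MECA (100 nM) and/or antagonist with 1 mM ATP and 10 μM forskolin for 10 min. Boiled 2 min. cAMP read by [3H]cAMP competition with adrenal binding protein.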

Adenosine receptor A2a [2] = biological target: T2, Adenosine receptor A2a (Homo sapiens, UniProt P29274); assay: Displacement of [3H]-SCH- 58261 from human adenosine A2A receptor expressed in CHO cells; range 85-140; assay type: cell-based
Adenosine receptor A2b [3] = biological target: T3, Adenosine receptor A2b (Homo sapiens, UniProt P29275); assay: Displacement of [3H]DPCPX from Adenosine A2b receptor expressed in […]; range 70-94; assay type: cell-based
T3 sequence (P29275 whole entry): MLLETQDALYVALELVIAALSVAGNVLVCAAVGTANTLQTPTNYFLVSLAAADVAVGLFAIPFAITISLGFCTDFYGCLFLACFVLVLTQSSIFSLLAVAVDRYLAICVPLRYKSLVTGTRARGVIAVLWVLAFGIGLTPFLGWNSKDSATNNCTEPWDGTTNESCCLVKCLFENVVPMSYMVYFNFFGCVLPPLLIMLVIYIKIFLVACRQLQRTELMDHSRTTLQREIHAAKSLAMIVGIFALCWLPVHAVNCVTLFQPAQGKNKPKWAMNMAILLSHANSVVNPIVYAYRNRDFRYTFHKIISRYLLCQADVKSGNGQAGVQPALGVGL

Adenosine receptor A1 [4] = biological target: T4, Adenosine receptor A1 (Homo sapiens, UniProt P30542); assay: Displacement of [3H]DPCPX from human adenosine A1 receptor expressed in CHO cells; range 329-375; assay type: cell-based
T4 sequence (P30542 whole entry): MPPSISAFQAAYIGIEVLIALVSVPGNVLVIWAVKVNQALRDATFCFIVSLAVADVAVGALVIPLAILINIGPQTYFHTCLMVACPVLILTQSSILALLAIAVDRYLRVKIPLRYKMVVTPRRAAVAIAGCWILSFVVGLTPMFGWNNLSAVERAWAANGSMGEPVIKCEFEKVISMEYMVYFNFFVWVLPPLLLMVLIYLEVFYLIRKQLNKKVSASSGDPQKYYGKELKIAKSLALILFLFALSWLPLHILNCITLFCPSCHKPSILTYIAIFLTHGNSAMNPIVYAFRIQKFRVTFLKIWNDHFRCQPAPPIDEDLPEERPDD

Adenosine receptor A3 [5] = biological target: T5, Adenosine receptor A3 (Homo sapiens, UniProt P0DMS8); assay: Displacement of [3H]MRE3008-F20 from human adenosine A3 receptor expressed in CHO cells; range 50-61; assay type: cell-based
T5 sequence (P0DMS8 whole entry): T1 sequence (whole entry)

[6] = biological target: Adenosine receptors; A1 & A3 (Homo sapiens) (UniProt P30542+P0DMS8); assay: Ratio of binding affinity of human A1 receptor to that of human A3 receptor; assay type: protein assay
Method in brief: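 Ki ratio from displacement in CHO membranes, 6–8 concentrations, n=3-6, filtration counting. A1: 1 nM [3H]DPCPX, 50 μg protein, 120 min at 25 °C, nonspecific with 10 μM CHA. A3: 1 nM [3H]MRE3008-F20, 50 μg protein, Tris/10 mM MgCl2 pH 7.4, 120 min at 4 °C, nonspecific with 1 μM MRE3008-F20.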

[7] = biological target: Adenosine receptors; A2b & A3 (Homo sapiens) (UniProt P29275+P0DMS8); assay: Ratio of binding affinity of human A2B receptor to that of human A3 receptor; assay type: protein assay
Method in brief: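 Ki ratio, n=3-6, 6–8 concentrations. A2B in HEK-293 membranes (20 μg): 40 nM [3H]DPCPX, 50 mM Tris HCl, 10 mM MgCl2, 1 mM EDTA, 0.1 mM benzamidine pH 7.4, 2 IU/mL adenosine deaminase, 60 min at 25 °C, nonspecific with 100 μM NECA. A3 in CHO membranes (50 μg): 1 nM [3H]MRE3008-F20, 120 min at 4 °C.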

Adenosine receptor A1 [8] = biological target: T4, Adenosine receptor A1; assay: Displacement of [3H]-DPCPX from human adenosine A1 receptor expressed in CHO cells; range 6.9-9.7; assay type: cell-based
Adenosine receptor A2a [9] = biological target: T2, Adenosine receptor A2a; assay: Displacement of [3H]-SCH- 58261 from human adenosine A2A receptor expressed in CHO cells; range 8.7-10.5; assay type: cell-based
Adenosine receptor A3 [10] = biological target: T5, Adenosine receptor A3; assay: Inhibition of cAMP accumulation in CHO cells expressing human adenosine A3 receptor; assay type: functional, cell-based
[11] = biological target: T1, Adenosine receptor A3 (Homo sapiens); assay: Percentage of blockade by 1 uM of the inhibition by 100 nM IB-MECA-inhibited cAMP accumulation in CHO cells expressing human adenosine A3 receptor.; assay type: functional, cell-based; method in brief: as §1
Adenosine receptor A2b [12] = biological target: T3, Adenosine receptor A2b; assay: Displacement of [3H]DPCPX from Adenosine A2b receptor expressed in HEK-293 cells; range 23-40
Adenosine receptor A2b [13] = biological target: T3, Adenosine receptor A2b; assay: Displacement of [3H]DPCPX from Adenosine A2b receptor expressed in […]; range 3.9-6.7; assay type: cell-based
Adenosine receptor A3 [14] = biological target: T5, Adenosine receptor A3; assay: Displacement of [3H]MRE3008-F20 from human adenosine A3 receptor expressed in CHO cells; range 247-317; assay type: cell-based
Adenosine receptor A2a [15] = biological target: T2, Adenosine receptor A2a; assay: biochemical
Adenosine receptor A1 [16] = biological target: T4, Adenosine receptor A1; assay: Displacement of [3H]DPCPX from human adenosine A1 receptor expressed in CHO cells; range 170-358; assay type: cell-based
Adenosine receptor A2a [17] = biological target: T2, Adenosine receptor A2a; assay: Displacement of [3H]-SCH- 58261 from human adenosine A2A receptor expressed in CHO cells; range 267-453; assay type: cell-based
Adenosine receptor A3 [18] = biological target: T5, Adenosine receptor A3; assay: biochemical
Adenosine receptor A2b [19] = biological target: T3, Adenosine receptor A2b; assay: Displacement of [3H]DPCPX from Adenosine A2b receptor expressed in HEK-293 cells; range 934-1327
Adenosine receptor A2b [20] = biological target: T3, Adenosine receptor A2b; assay: Displacement of [3H]DPCPX from Adenosine A2b receptor expressed in […]; range 1637-2582; assay type: cell-based
Adenosine receptor A2a [21] = biological target: T2, Adenosine receptor A2a; assay: Displacement of [3H]-SCH- 58261 from human adenosine A2A receptor expressed in CHO cells; range 218-283; assay type: cell-based
Adenosine receptor A2b [22] = biological target: T3, Adenosine receptor A2b; assay: Tested for inhibitory activity against Adenosine A2b receptor by displacement of [3H]DPCPX expressed in […]; value ranges from 61-80; assay type: cell-based
Adenosine receptor A1 [23] = biological target: T4, Adenosine receptor A1; assay: Displacement of [3H]DPCPX from human adenosine A1 receptor expressed in CHO cells; range 179-317; assay type: cell-based
Adenosine receptor A3 [24] = biological target: T5, Adenosine receptor A3; assay: Inhibition of cAMP accumulation in CHO cells expressing human A3 adenosine receptor; assay type: functional, cell-based
[25] = biological target: T1, Adenosine receptor A3 (Homo sapiens); conditions: CHO, 1 uM
Adenosine receptor A3 [26] = biological target: T5, Adenosine receptor A3; assay: biochemical; remark: listed apart in the source

T2 sequence (P29274 whole entry): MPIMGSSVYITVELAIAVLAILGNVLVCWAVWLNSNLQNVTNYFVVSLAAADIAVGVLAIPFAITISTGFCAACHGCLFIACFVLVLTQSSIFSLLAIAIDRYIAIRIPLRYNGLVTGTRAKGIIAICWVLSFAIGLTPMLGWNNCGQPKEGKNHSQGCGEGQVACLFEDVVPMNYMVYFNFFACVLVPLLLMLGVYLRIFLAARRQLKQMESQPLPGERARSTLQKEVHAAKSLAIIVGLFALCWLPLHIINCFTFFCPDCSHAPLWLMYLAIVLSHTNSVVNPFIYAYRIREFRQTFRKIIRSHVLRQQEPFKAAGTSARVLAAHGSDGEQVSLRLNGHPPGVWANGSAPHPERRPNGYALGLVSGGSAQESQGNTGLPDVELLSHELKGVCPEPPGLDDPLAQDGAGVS

Compound: Nc1nc2nn(CCc3ccccc3)cc2c2nc(-c3ccco3)nn12
- Ki (Adenosine receptor A2b [13]): 5.1 nM
- Ki (Adenosine receptor A3 [14]): 280 nM
- Ratio [6]: 0.003
- Ratio [7]: 0.0017
- inhibition [11]: 28%
- Ki (Adenosine receptor A2a [15]): 0.34 nM

Compound: O=C(Nc1cccc(Cl)c1)Nc1nc2n[nH]cc2c2nc(-c3ccco3)nn12
- Ki (Adenosine receptor A2a [21]): 248 nM
- Ki (Adenosine receptor A2b [22]): 70 nM
- Ki (Adenosine receptor A1 [23]): 238 nM
- IC50 (Adenosine receptor A3 [24]): 5.3 nM
- Ratio [6]: 476
- Ratio [7]: 140
- inhibition [25]: 88%
- Ki (Adenosine receptor A3 [26]): 0.5 nM

Continued, values first:

- inhibition [1]: 38%
- Ki (Adenosine receptor A2a [2]): 110 nM
- Ki (Adenosine receptor A2b [3]): 81 nM
- Ki (Adenosine receptor A1 [4]): 352 nM
- Ki (Adenosine receptor A3 [5]): 55 nM
- Ratio [6]: 6.4
- Ratio [7]: 1.47
Compound: CC(C)=CCn1cc2c(nc(NC(=O)Nc3cccc(Cl)c3)n3nc(-c4ccco4)nc23)n1

- Ki (Adenosine receptor A1 [8]): 8.1 nM
- Ki (Adenosine receptor A2a [9]): 9.5 nM
- IC50 (Adenosine receptor A3 [10]): 2.4 nM
- Ratio [6]: 54
- Ratio [7]: 157
- inhibition [11]: 95%
- Ki (Adenosine receptor A2b [12]): 30 nM
Compound: O=C(Nc1cccc(Cl)c1)Nc1nc2ccc(Cl)cc2c2nc(-c3ccco3)nn12

- Ki (Adenosine receptor A1 [16]): 247 nM
- Ki (Adenosine receptor A2a [17]): 348 nM
- Ratio [6]: 0.06
- Ratio [7]: 0.25
- inhibition [11]: 3%
- Ki (Adenosine receptor A3 [18]): 4480 nM
- Ki (Adenosine receptor A2b [19]): 1110 nM
Compound: Nc1nc2nn(CCc3cc(Br)c(Br)cc3Br)cc2c2nc(-c3ccco3)nn12

- Ki (Adenosine receptor A2b [20]): 2060 nM
Compound: CCCn1cc2c(nc(NC(=O)Nc3ccc(OC)cc3)n3nc(-c4ccco4)nc23)n1
